Results: ChEMBL document CHEMBL4613220, “Identification of small molecule inhibitors of human COQ7” (Bioorg Med Chem, 2020)
Values joined by “and” are separate entries in the source; they are usually repeats but may differ in a detail not shown here. Identical values can stand only once. Active and inactive are the calls of the source. No cut-off for these calls is given here.

What was measured:
[1] = biological target: T1, 5-demethoxyubiquinone hydroxylase, mitochondrial (Homo sapiens) (UniProt Q99807); experiment: Inhibition of COQ7 in human HeLa cells assessed as DMQ10 level per well at 10 uM after 2 days by HPLC analysis relative to control; format: cell-based; design: scale not given: the % may be the effect or the level left
T1 sequence (whole entry): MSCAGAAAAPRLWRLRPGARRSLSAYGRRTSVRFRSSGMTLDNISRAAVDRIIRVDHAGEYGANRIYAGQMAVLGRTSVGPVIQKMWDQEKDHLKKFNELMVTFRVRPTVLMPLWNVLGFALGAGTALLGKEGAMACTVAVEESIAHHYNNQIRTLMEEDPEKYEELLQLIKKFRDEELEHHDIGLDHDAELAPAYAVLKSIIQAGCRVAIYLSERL
Method in brief: (§1)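 HeLa cells cultured overnight, then exposed 48 hr to compound (single 30 µM screen, 10 µM, or graded doses); 0.5-1.0% DMSO controls. Quinones extracted with ethanol/n-hexane after K3Fe(CN)6 oxidation and UQ9 internal standard, then resolved by C18 HPLC with UV at 275 nm. DMQ10 and UQ10 reported as ng/well and DMQ10 as % of total quinone; mean of duplicates.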

[2] = biological target: T1, 5-demethoxyubiquinone hydroxylase, mitochondrial (Homo sapiens); experiment: Inhibition of COQ7 in human HeLa cells assessed as DMQ10 level per well at 10 uM after 2 days by HPLC analysis; format: cell-based; method in brief: as §1
[3] = (§2) Cytotoxicity against human WI38 cells assessed as growth inhibition after 4 days by cell-titer-Glo assay; format: cell-based, WI-38; conditions: WI-38 cells
Method in brief: (§3)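 WI-38 normal fibroblasts grown in DMEM + 10% FBS at 37 °C, 5% CO2. Pre-cultured 24 hr, then exposed to compound at 0-30 µM for 4 days. Viability read by CellTiter-Glo 2.0; GI50 by linear interpolation of concentration-response curves, mean of triplicates.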

[4] = biological target: T1, 5-demethoxyubiquinone hydroxylase, mitochondrial (Homo sapiens); experiment: Inhibition of COQ7 in human HeLa cells assessed as UQ10 level per well at 10 uM after 2 days by HPLC analysis; format: cell-based; method in brief: as §1
[5] = biological target: T1, 5-demethoxyubiquinone hydroxylase, mitochondrial (Homo sapiens); experiment: Inhibition of COQ7 in human HeLa cells assessed as DMQ10 accumulation at 10 uM after 2 days by HPLC analysis relative to control; format: cell-based; design: scale not given: the % may be the effect or the level left; method in brief: as §1
[6] = biological target: T1, 5-demethoxyubiquinone hydroxylase, mitochondrial (Homo sapiens); experiment: Inhibition of COQ7 in human HeLa cells assessed as DMQ10 accumulation at 30 uM after 2 days by HPLC analysis relative to control; format: cell-based; design: scale not given: the % may be the effect or the level left; method in brief: as §1
[7] = test system: HeLa; experiment: Growth inhibition of human HeLa cells assessed as growth inhibition after 3 days by cell-titer-Glo assay; format: functional; conditions: 72 h
Method in brief: (§4)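 Cells pre-cultured 24 hr, then exposed to a range of compound concentrations for a further 3 days. Viable cells counted by CellTiter-Glo 2.0 luminescence; GI50 obtained by linear interpolation of concentration-response curves, mean of triplicates. Medium: DMEM + 10% FBS for HeLa and PANC-1, EMEM for C3A, F-12K for PC-3; 37 °C, 5% CO2.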

[8] = biological target: T1, 5-demethoxyubiquinone hydroxylase, mitochondrial (Homo sapiens); experiment: Inhibition of COQ7 in human PANC1 cells assessed as DMQ10 accumulation at 10 uM after 24 hrs by HPLC analysis relative to control; format: cell-based; design: scale not given: the % may be the effect or the level left; conditions: PANC-1
Method in brief: (§5)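 Cells (2 or 4 x 10^5/well) cultured overnight, then exposed 24 hr to compound at 10 µM; DMSO controls. Cells suspended in PBS with 5% K3Fe(CN)6, 0.12 µg UQ9 added as internal standard, quinones extracted in ethanol/n-hexane (2:5). Reverse-phase C18 HPLC, isocratic diisopropyl ether/methanol (1:9), 30 °C, UV 275 nm; DMQ10 at 10.2 min. DMQ10 reported as ng/well and % of total quinone; duplicate wells.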

[9] = test system: C3A; experiment: Growth inhibition of human C3A cells after 3 days in presence of 10 mM 2-DG by cell-titer-Glo assay; format: functional; conditions: 72 h
Method in brief: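 C3A cells in EMEM + 10% FBS with 10 mM 2-deoxyglucose in the medium to block glycolysis. Pre-cultured 24 hr, then exposed to graded compound concentrations for 3 further days. Viable cells quantified by CellTiter-Glo 2.0; GI50 by linear interpolation, mean of triplicates.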

[10] = test system: C3A; experiment: Antiproliferative activity against human C3A cells at 10 uM assessed as increase in cell death incubated for 24 hrs and measured after 3 days
[11] = test system: PC-3; experiment: Cytotoxicity against human PC3 cells assessed as growth inhibition after 3 days by cell-titer-Glo assay; format: functional; conditions: PC-3, 72 h; method in brief: as §4
[12] = test system: C3A; experiment: Growth inhibition of human C3A cells assessed as growth inhibition after 3 days by cell-titer-Glo assay; format: functional; conditions: 72 h; method in brief: as §4
[13] = biological target: T1, 5-demethoxyubiquinone hydroxylase, mitochondrial (Homo sapiens); experiment: Inhibition of COQ7 in human C3A cells assessed as DMQ10 level per well at 10 uM after 1 day by HPLC analysis (reference value: 7.4 ng); format: cell-based; method in brief: as §5
[14] = test system: WI-38; experiment: as §2; format: cell-based; conditions: wi-38, 96 h, 96 h; method in brief: as §3
[15] = biological target: T1, 5-demethoxyubiquinone hydroxylase, mitochondrial (Homo sapiens); experiment: Inhibition of COQ7 in human PC3 cells assessed as DMQ10 accumulation at 10 uM after 24 hrs by HPLC analysis relative to control; format: cell-based; design: scale not given: the % may be the effect or the level left; conditions: PC-3; method in brief: as §5
[16] = test system: PANC-1; experiment: Growth inhibition of human PANC1 cells after 3 days by cell-titer-Glo assay; format: functional; conditions: PANC-1, 72 h; method in brief: as §4
[17] = biological target: T1, 5-demethoxyubiquinone hydroxylase, mitochondrial (Homo sapiens); experiment: Inhibition of COQ7 in human HeLa cells assessed as DMQ10 level per well at 10 uM after 1 day by HPLC analysis (reference value: 6.8 ng); format: cell-based; method in brief: as §5
[18] = biological target: T1, 5-demethoxyubiquinone hydroxylase, mitochondrial (Homo sapiens); experiment: Inhibition of COQ7 in human HeLa cells assessed as DMQ10 accumulation at 20 uM after 2 days by HPLC analysis; format: cell-based; method in brief: as §1
[19] = biological target: T1, 5-demethoxyubiquinone hydroxylase, mitochondrial (Homo sapiens); experiment: Inhibition of COQ7 in human HeLa cells assessed as DMQ10 accumulation at 5 uM after 2 days by HPLC analysis; format: cell-based; method in brief: as §1
[20] = biological target: T1, 5-demethoxyubiquinone hydroxylase, mitochondrial (Homo sapiens); experiment: Inhibition of COQ7 in human BxPC3 cells assessed as DMQ10 accumulation at 10 uM after 1 day by HPLC analysis relative to control; format: cell-based; design: scale not given: the % may be the effect or the level left; conditions: BXPC-3; method in brief: as §5
[21] = biological target: T1, 5-demethoxyubiquinone hydroxylase, mitochondrial (Homo sapiens); experiment: Inhibition of COQ7 in human PANC1 cells assessed as DMQ10 accumulation at 10 uM after 1 day by HPLC analysis relative to control; format: cell-based; design: scale not given: the % may be the effect or the level left; conditions: PANC-1; method in brief: as §5
[22] = biological target: T1, 5-demethoxyubiquinone hydroxylase, mitochondrial (Homo sapiens); experiment: Inhibition of COQ7 in human HeLa cells assessed as DMQ10 accumulation at 10 uM after 1 day by HPLC analysis relative to control; format: cell-based; design: scale not given: the % may be the effect or the level left; method in brief: as §5
[23] = biological target: T1, 5-demethoxyubiquinone hydroxylase, mitochondrial (Homo sapiens); experiment: Inhibition of COQ7 in human PC3 cells assessed as DMQ10 accumulation at 10 uM after 1 day by HPLC analysis relative to control; format: cell-based; design: scale not given: the % may be the effect or the level left; conditions: PC-3; method in brief: as §5
[24] = biological target: T1, 5-demethoxyubiquinone hydroxylase, mitochondrial (Homo sapiens); experiment: Inhibition of COQ7 in human C3A cells assessed as DMQ10 accumulation at 10 uM after 1 day by HPLC analysis relative to control; format: cell-based; design: scale not given: the % may be the effect or the level left; method in brief: as §5

Activity [1]	Activity [2]	Activity [4]	Compound	GI50 at 96 h [3]	other results
42.9%	6.6 ng	8.8 ng	Oc1cc(CC2CCCCC2)nn1-c1ccccn1	17.5 µM	–
49.5%	9.2 ng	9.4 ng	Oc1cc(-c2ccccc2)nn1-c1ccc(C(F)(F)F)cn1	9.4 µM	–
0%	0 ng	35.7 ng	Clc1cc(-c2ccccc2)nn1-c1ccccn1	> 30 µM	–
10.8%	1.8 ng	14.8 ng	Oc1cc(-c2ccccc2)nn1-c1ccc(F)cn1	28.9 µM	–
0%	0 ng	20.7 ng	Oc1cc(-c2ccccc2)nn1-c1ncccc1Cl	> 30 µM	–
32.2%	7.3 ng	15.4 ng	Cc1ccc(-n2nc(-c3ccccc3)cc2O)nc1	–	GI50 [7]: > 12 µM; Activity [8]: 8.7%; GI50 [9]: 20.2 µM; Activity [10]: inactive; GI50 [11]: > 12 µM; GI50 [12]: 18.5 µM; GI50 [14]: 26.3 µM and > 12 µM; Activity [15]: 14%; GI50 [16]: > 12 µM
0%	0 ng	28.5 ng	Oc1cc(-c2ccccc2)nn1-c1ccccc1	> 30 µM	–
0%	0 ng	24.4 ng	Oc1cc(C2CCC2)nn1-c1ccccn1	25 µM	–
0%	0 ng	33.7 ng	Oc1cc(-c2ccccc2)nn1-c1ccncc1	> 30 µM	–
10%	2.6 ng	23.4 ng	Nc1ccc(-n2nc(-c3ccccc3)cc2O)nc1	> 30 µM	–
0%	0 ng	22.7 ng	Oc1cc(-c2ccccc2)nn1-c1cc(Cl)ccn1	> 30 µM	–

Second part, the molecule before the results:

Compound	Activity [1]	Activity [2]	Activity [4]	GI50 at 96 h [3]	other results
COc1ccc(-n2nc(-c3ccccc3)cc2O)nc1	0%	0 ng	6.7 ng	25.4 µM	–
CS(=O)(=O)c1ccc(-n2nc(-c3ccccc3)cc2O)nc1	11%	2.2 ng	17.8 ng	> 30 µM	–
Oc1cc(-c2ccccc2)nn1-c1ccccn1	7.1%	1.3 ng	17.1 ng	20.8 µM	Activity [5]: 19.3%; Activity [6]: > 30%
Oc1cc(-c2ccccc2)nn1-c1ccc(Cl)cn1	52%	13.2 ng	12.2 ng	19 µM	GI50 [7]: > 12 µM; Activity [8]: 11.4%; GI50 [9]: 6.1 µM; Activity [10]: inactive; GI50 [11]: > 12 µM; GI50 [12]: 9 µM; Activity [13]: 7.8 ng; GI50 [14]: 19 µM; Activity [15]: 27.6%; GI50 [16]: > 12 µM; Activity [17]: 7.9 ng
Oc1cc(C2CCCCC2)nn1-c1ccccn1	20.7%	5.5 ng	5.9 ng	9.1 µM	–
Oc1c(I)cc(Cl)c2cccnc12	–	–	–	–	Activity [18]: inactive; Activity [19]: Active; Activity [20]: < 5%; Activity [21]: < 5%; Activity [22]: > 20%; Activity [23]: < 5%; Activity [24]: > 20%
Oc1cc(-c2ccccc2)nn1-c1cccnc1	0%	0 ng	23.7 ng	> 30 µM	–
Oc1cc(CCc2ccccc2)nn1-c1ccccn1	51.4%	9.3 ng	8.8 ng	9.6 µM	–
Oc1cc(C2CCCC2)nn1-c1ccccn1	32.4%	5.8 ng	12.1 ng	12.7 µM	–
